13 compounds from ChEMBL document CHEMBL2010740, “Synthesis and evaluation of 2-amido-3-carboxamide thiophene CB₂ receptor agonists for pain management” (Bioorg Med Chem Lett, 2012) can be followed below.

SMILES strings stand for the structures.

For data set [1], the target named is T1, Cannabinoid receptor 1 (Homo sapiens, UniProt P21554). Nature of the data set: Displacement of [3H]CP-55940 from human recombinant CB1 receptor expressed in CHO cells after 90 mins. The format is cell-based. The procedure, abridged: (§1)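 Competitive binding: [³H]CP-55,940 displaced from membranes of HEK 293 cells stably transfected with human or rat CB₂, or CHO cells stably transfected with human or rat CB₁. Reported as pKi. Determinations >2 (duplicate of duplicate).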
(Displacement assays read how much labelled ligand stays bound in the presence of the test substance.)

Data set [2] concerns the target T2, Cannabinoid receptor 2 (Rattus norvegicus, UniProt Q9QZN9).
T2 sequence (Q9QZN9 whole entry): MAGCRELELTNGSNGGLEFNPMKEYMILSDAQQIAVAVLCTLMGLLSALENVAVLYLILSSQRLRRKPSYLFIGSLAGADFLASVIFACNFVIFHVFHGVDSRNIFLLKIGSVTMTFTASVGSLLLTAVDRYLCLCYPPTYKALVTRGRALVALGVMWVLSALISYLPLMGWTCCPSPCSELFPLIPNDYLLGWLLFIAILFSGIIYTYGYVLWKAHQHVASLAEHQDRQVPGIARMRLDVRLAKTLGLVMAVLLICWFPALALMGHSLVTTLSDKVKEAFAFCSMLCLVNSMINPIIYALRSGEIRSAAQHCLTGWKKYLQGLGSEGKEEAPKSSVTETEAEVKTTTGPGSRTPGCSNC
Nature of the data set: Displacement of [3H]CP-55940 from rat recombinant CB2 receptor expressed in HEK293 cells after 90 mins. The format is cell-based. The method in brief:
as §1

Data set [3] concerns the target T3, Cannabinoid receptor 2 (Homo sapiens, UniProt P34972). The data set can be described thus: Displacement of [3H]CP-55940 from human recombinant CB2 receptor expressed in HEK293 cells after 90 mins. It counts as cell-based. The procedure, abridged:
as §1

The nature of data set [4]: Plasma protein binding in rat. The format is ADME, cell-free. Particulars: read-out: PPB (converted).
Data set [5] in a line: Plasma protein binding in human. Particulars: read-out: PPB (converted). The format is ADME, cell-free.
In data set [6] the target is T2, Cannabinoid receptor 2. The data set can be described thus: Agonist activity at rat recombinant CB2 receptor expressed in HEK293 cells assessed as inhibition of forskolin-induced cAMP production after 20 mins by ELISA. It counts as functional, cell-based. The method in brief: (§2)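 cAMP assay in HEK 293 cells stably expressing the relevant CB receptor, with a fixed concentration of forskolin. cAMP was quantified by ELISA. Activation is given as percent of the CP-55,940 control response.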
For orientation: Changes in cAMP serve as a functional read-out for many G protein-coupled receptors.

The target of data set [7] is T3, Cannabinoid receptor 2. The data set can be described thus: Agonist activity at human recombinant CB2 receptor expressed in HEK293 cells co-expressing chimeric Gaq/o protein by FLIPR assay. It counts as functional, cell-based. The method in brief:
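FLIPR functional assay in HEK 293 cells stably co-expressing chimeric Gαq/o protein and the CB receptor. Net peak evoked response was compared with the peak response to CP-55,940.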

The target of data set [8] is T4, Cannabinoid receptor 1 (Rattus norvegicus, UniProt P20272). The data set can be described thus: Displacement of [3H]CP-55940 from rat recombinant CB1 receptor expressed in CHO cells after 90 mins. The format is cell-based. The procedure, abridged:
as §1

Data set [9] has as its target T1, Cannabinoid receptor 1. The data set can be described thus: Agonist activity at human recombinant CB1 receptor expressed in HEK293 cells assessed as inhibition of forskolin-induced cAMP production after 20 mins by ELISA. It counts as functional, cell-based. The method in brief: as §2
Data set [10] concerns the target T4, Cannabinoid receptor 1. Nature of the data set: Agonist activity at rat recombinant CB1 receptor expressed in HEK293 cells assessed as inhibition of forskolin-induced cAMP production after 20 mins by ELISA. The format is functional, cell-based. The procedure, abridged:
as §2

For data set [11], the target named is T5, Cannabinoid receptor 2 (Rattus norvegicus) (UniProt Q9QZN9).
T5 sequence (whole entry): T2 sequence (Q9QZN9 whole entry)
The data set can be described thus: Agonist activity at rat recombinant CB2 receptor expressed in HEK293 cells assessed as inhibition of forskolin-induced cAMP production after 20 mins by ELISA relative to CP55940. It counts as functional, cell-based. The method in brief: as §2

Data set [12] has as its target T3, Cannabinoid receptor 2. The data set can be described thus: Agonist activity at human recombinant CB2 receptor expressed in HEK293 cells assessed as inhibition of forskolin-induced cAMP production after 20 mins by ELISA. The format is functional, cell-based. The method in brief:
as §2

For data set [13], the system named is Rattus norvegicus. The data set can be described thus: Neurotoxicity in rat assessed as decrease in spontaneous locomotory activity at 1 umol/kg, ip after 30 mins. The format is toxicity, organism-based. Set-up: scale not given: the % may be the effect or the level left. The conditions noted are these: in vivo, 0.5 h. The procedure, abridged: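 Given intraperitoneally 30 min before testing; horizontal locomotor activity was recorded and compared across doses.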

T4 sequence (P20272 whole entry): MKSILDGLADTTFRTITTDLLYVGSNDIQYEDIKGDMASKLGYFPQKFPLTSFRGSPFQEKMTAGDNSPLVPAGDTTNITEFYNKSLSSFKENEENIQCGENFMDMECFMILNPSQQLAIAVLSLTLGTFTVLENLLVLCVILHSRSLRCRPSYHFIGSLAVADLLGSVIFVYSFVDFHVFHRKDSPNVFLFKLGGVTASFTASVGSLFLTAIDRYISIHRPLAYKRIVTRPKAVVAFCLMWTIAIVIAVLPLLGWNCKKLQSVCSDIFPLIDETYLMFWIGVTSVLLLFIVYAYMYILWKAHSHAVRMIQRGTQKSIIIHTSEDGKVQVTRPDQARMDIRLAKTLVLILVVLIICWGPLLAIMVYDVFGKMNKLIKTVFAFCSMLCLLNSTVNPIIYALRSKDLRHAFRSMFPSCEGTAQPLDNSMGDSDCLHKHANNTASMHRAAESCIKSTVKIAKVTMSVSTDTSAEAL
T1 sequence (P21554 whole entry): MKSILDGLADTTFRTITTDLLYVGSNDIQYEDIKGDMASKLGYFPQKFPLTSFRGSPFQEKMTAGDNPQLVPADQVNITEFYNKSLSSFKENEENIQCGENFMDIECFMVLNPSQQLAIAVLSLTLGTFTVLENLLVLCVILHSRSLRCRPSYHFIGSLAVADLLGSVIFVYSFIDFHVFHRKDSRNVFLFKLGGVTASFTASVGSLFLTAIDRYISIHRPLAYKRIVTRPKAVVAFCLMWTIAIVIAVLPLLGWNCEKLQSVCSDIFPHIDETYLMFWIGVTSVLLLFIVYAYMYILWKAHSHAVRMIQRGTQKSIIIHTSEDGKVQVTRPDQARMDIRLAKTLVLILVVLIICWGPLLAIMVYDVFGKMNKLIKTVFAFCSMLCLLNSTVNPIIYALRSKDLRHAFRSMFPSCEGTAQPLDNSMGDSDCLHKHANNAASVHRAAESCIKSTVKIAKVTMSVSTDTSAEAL
T3 sequence (P34972 whole entry): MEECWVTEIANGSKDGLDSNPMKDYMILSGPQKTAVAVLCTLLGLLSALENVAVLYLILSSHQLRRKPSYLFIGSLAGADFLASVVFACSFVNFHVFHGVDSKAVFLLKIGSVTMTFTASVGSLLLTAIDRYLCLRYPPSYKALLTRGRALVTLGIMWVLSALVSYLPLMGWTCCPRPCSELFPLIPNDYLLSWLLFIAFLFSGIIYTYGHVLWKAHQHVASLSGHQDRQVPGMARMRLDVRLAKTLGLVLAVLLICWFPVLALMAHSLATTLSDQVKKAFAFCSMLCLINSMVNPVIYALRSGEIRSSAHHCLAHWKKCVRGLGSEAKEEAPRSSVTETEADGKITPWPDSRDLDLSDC

For orientation: Ki means a dissociation constant, usually derived from enzyme kinetics or from competition with a known ligand. Regarding `CCCNC(=O)c1c(NC(=O)C2CC3CCC2C3)sc2c1CCOC2` (centres undefined), the Ki in [1] was more than 10000 nM; in data set [2] it was 269 nM; in data set [3], 105 nM.

Regarding `CCCNC(=O)c1c(NC(=O)c2c(F)cccc2C(F)(F)F)sc2c1CCOC2`, the inhibition constant Ki was more than 10000 nM in data set [1], 331 nM in [2] and 105 nM in data set [3].

As to `CCCNC(=O)c1c(NC(=O)C23CC4CC(CC(C4)O2)C3)sc2c1CCOC2`, the Ki is more than 10000 nM in data set [1], 490 nM in data set [2] and 257 nM in [3].

Regarding `CCCNC(=O)c1c(NC(=O)C23CC4CC(CC2C4)C3)sc2c1CCNC2`, the fraction unbound in data set [4] and in data set [5] was less than 0.01 throughout. Besides, in [3], the inhibition constant (Ki) is more than 1000 nM.

For orientation: IC50 means the point on the concentration scale where inhibition reaches its midpoint. For `O=C(c1c(NC(=O)C23CC4CC(CC2C4)C3)sc2c1CCOC2)N1CC(F)(F)C1`, the Ki in [1] was 3390 nM; in data set [8] it was 66.1 nM; in data set [2] it was 46.8 nM; in [3], 5.62 nM. For the same compound, the IC50 is 9.55 nM in [6]; 5.62 nM in data set [7]; 550 nM in data set [9]; 229 nM in [10]; 0.2 nM in data set [12]. In data set [11], the Imax was 53%.

`CCCNC(=O)c1c(NC(=O)C23CC4CC(CC2C4)C3)sc2c1CCN(C)C2`: the Ki in data set [1] is more than 10000 nM; in [2] it was 5.89 nM; in data set [3], 91.2 nM. Further, in data set [7], the IC50 is more than 10000 nM.

In the case of `CCCNC(=O)c1c(NC(=O)C23CC4CC(CC2C4)C3)sc2c1CCCC2`, the Ki in [1] was 1910 nM; in [8] it was 46.8 nM; in [2] it was 3.55 nM; in [3], 1.95 nM. Further, the IC50 was 83.2 nM in data set [7] and 9.77 nM in [12].

For the compound `CCCNC(=O)c1c(NC(=O)C23CC4CC(CC(C4)C2)C3)sc2c1CCOC2`, the Ki was more than 10000 nM in data set [1], 525 nM in [8], 20 nM in data set [2] and 33.9 nM in data set [3]. In addition, the IC50 in [6] was more than 10000 nM; in data set [7] it was 42.7 nM; in [12], 11.2 nM. Moreover, the fraction unbound in data set [4] and in data set [5] was less than 0.01 in each case.

`O=C(CCCN1CCC(O)(c2ccc(Cl)cc2)CC1)c1ccc(F)cc1` [HALOPERIDOL]: the Activity in data set [13] was determined as 68%.

Take `COCCNC(=O)c1c(NC(=O)C23CC4CC(CC2C4)C3)sc2c1CCOC2`: the inhibition constant (Ki) in [1] was more than 10000 nM; in [2] it was 263 nM; in data set [3], 120 nM.

Regarding `CCCNC(=O)c1c(NC(=O)C2C(C)(C)C2(C)C)sc2c1CCOC2`, the Ki in data set [1] was more than 10000 nM; in data set [8], 191 nM; in [2] it was 4.37 nM; in data set [3] it was 91.2 nM. For the same compound, the figures for the IC50 in data set [6], in data set [7] and in data set [12] were more than 10000 nM, 52.5 nM and 1 nM, respectively.

`CCNC(=O)c1c(NC(=O)C23CC4CC(CC2C4)C3)sc2c1CCOC2`: the Ki in [1] is more than 10000 nM; in [2], 295 nM; in [3], 214 nM.

Regarding `O=C(c1c(NC(=O)C23CC4CC(CC2C4)C3)sc2c1CCOC2)N1CCOCC1`, the Ki is more than 10000 nM in [1], more than 10000 nM in data set [8], more than 10000 nM in data set [2] and 91.2 nM in [3].
